Experimental data: ChEMBL document CHEMBL4823270, “A first-in-class anticancer dual HDAC2/FAK inhibitors bearing hydroxamates/benzamides capped by pyridinyl-1,2,4-triazoles” (Eur J Med Chem, 2021)

Columns and labels:
Histone deacetylase 3 = Histone deacetylase 3 (Homo sapiens, UniProt O15379); assay: Inhibition of human full-length recombinant HDAC3 preincubated for 5 mins followed by HDAC substrate addition and further incubated for 45 mins by fluorescence microplate reader assay
Histone deacetylase 1 = Histone deacetylase 1 (Homo sapiens, UniProt Q13547); assay: Inhibition of human full-length recombinant HDAC1 preincubated for 5 mins followed by HDAC substrate addition and further incubated for 45 mins by fluorescence microplate reader assay
Chain of Histone deacetylase 1 (Q13547 whole entry): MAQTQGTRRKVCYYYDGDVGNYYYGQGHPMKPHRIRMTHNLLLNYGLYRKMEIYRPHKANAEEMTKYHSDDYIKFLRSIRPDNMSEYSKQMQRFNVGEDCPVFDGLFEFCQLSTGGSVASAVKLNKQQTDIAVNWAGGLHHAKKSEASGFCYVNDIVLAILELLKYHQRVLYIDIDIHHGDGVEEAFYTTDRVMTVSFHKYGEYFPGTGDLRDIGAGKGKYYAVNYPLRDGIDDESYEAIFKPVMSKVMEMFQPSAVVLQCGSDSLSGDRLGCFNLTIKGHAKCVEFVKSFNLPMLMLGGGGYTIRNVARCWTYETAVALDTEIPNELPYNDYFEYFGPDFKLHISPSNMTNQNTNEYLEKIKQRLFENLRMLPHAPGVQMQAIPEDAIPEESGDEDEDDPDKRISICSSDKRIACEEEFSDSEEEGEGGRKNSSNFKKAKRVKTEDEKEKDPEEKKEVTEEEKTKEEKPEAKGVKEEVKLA

Histone deacetylase 8 = biological target: T1, Histone deacetylase 8 (Homo sapiens, UniProt Q9BY41); assay: Inhibition of human full-length recombinant C-terminal His-tagged HDAC8 expressed in baculovirus infected Sf9 insect cells preincubated for 5 mins followed by HDAC substrate addition and further incubated for 45 mins by fluorescence microplate reader assay
T1 sequence (Q9BY41 whole entry): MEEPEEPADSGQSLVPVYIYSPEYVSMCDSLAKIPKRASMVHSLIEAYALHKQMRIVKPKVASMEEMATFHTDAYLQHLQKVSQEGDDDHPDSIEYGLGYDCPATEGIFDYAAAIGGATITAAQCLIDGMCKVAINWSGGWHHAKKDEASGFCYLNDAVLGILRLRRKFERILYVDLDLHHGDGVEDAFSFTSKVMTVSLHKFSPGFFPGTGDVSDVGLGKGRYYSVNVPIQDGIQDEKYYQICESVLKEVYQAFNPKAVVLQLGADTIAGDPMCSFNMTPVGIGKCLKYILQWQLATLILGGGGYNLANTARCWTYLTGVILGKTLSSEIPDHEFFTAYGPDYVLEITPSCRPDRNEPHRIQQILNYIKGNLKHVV

K562 = assay: Growth inhibition of human K562 cells at 10 uM incubated for 24 hrs by MTT assay relative to control; type: functional; conditions: read-out: GI
Summary of the method: (§1)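 Cells seeded at 1 × 10^4 per well, cultured overnight, then exposed to 10 μM compound or DMSO (negative control) for 24 h. After a PBS wash, MTT (2 mg/ml) was added for 4 h at 37°C and formazan dissolved in DMSO. OD read at 570 nm. Growth inhibition = 1 − (OD treated/OD control); at least three independent experiments.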

KG-1 = assay: Growth inhibition of human KG-1 cells at 10 uM incubated for 24 hrs by MTT assay relative to control; type: functional; conditions: KG-1, 24 h; summary of the method: as §1
A498 [1] = assay: Growth inhibition of human A498 cells at 10 uM incubated for 24 hrs by MTT assay relative to control; type: functional; conditions: read-out: GI; summary of the method: as §1
HT-29 = assay: Growth inhibition of human HT-29 cells at 10 uM incubated for 24 hrs by MTT assay relative to control; type: functional; conditions: read-out: GI; summary of the method: as §1
CAKI-1 [2] = assay: Growth inhibition of human CAKI-1 cells at 10 uM incubated for 24 hrs by MTT assay relative to control; type: functional; conditions: read-out: GI; summary of the method: as §1
Focal adhesion kinase 1 = Focal adhesion kinase 1 (Homo sapiens, UniProt Q05397); assay: Inhibition of FAK (unknown origin) by FRET-based Z'-Lyte assay
Chain of Focal adhesion kinase 1 (Q05397 whole entry): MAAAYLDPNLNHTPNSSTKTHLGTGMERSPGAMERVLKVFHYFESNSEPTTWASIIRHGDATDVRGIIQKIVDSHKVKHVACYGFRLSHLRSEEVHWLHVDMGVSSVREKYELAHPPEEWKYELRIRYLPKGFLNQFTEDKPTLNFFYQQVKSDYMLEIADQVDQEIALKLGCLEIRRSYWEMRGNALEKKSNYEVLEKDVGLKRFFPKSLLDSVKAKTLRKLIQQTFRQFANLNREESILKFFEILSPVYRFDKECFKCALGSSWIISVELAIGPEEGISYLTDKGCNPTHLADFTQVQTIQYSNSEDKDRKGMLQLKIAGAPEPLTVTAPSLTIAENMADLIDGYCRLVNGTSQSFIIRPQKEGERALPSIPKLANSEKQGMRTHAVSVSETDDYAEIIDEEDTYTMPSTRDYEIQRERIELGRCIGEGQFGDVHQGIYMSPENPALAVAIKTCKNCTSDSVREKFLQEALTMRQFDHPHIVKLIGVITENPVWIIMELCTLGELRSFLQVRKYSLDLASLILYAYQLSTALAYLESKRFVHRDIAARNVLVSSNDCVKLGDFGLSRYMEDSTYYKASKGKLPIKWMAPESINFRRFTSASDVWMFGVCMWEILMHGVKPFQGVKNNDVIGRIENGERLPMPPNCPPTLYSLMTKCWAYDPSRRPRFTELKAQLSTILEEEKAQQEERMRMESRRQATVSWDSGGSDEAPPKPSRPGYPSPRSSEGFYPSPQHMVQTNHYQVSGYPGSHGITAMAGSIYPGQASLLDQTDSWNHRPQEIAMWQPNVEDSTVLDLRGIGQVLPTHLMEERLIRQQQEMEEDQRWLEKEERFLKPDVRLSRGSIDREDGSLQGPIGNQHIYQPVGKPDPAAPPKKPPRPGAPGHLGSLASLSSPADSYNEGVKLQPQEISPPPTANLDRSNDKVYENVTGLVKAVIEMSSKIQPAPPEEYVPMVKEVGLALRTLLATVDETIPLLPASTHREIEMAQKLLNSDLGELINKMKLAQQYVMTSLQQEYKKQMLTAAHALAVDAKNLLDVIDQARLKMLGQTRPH
Summary of the method: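 Recombinant FAK kinase activity measured with the FRET-based Z'-LYTE format; the same platform was used for a kinase panel (FAK, FLT, FRK, IGF-1R, BTK). IC50 values determined.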

[3] = biological target: T2, Protein deacetylase HDAC6 (Homo sapiens, UniProt Q9UBN7); assay: Inhibition of human full-length recombinant HDAC6 preincubated for 5 mins followed by HDAC substrate addition and further incubated for 45 mins by fluorescence microplate reader assay
T2 sequence (Q9UBN7 whole entry): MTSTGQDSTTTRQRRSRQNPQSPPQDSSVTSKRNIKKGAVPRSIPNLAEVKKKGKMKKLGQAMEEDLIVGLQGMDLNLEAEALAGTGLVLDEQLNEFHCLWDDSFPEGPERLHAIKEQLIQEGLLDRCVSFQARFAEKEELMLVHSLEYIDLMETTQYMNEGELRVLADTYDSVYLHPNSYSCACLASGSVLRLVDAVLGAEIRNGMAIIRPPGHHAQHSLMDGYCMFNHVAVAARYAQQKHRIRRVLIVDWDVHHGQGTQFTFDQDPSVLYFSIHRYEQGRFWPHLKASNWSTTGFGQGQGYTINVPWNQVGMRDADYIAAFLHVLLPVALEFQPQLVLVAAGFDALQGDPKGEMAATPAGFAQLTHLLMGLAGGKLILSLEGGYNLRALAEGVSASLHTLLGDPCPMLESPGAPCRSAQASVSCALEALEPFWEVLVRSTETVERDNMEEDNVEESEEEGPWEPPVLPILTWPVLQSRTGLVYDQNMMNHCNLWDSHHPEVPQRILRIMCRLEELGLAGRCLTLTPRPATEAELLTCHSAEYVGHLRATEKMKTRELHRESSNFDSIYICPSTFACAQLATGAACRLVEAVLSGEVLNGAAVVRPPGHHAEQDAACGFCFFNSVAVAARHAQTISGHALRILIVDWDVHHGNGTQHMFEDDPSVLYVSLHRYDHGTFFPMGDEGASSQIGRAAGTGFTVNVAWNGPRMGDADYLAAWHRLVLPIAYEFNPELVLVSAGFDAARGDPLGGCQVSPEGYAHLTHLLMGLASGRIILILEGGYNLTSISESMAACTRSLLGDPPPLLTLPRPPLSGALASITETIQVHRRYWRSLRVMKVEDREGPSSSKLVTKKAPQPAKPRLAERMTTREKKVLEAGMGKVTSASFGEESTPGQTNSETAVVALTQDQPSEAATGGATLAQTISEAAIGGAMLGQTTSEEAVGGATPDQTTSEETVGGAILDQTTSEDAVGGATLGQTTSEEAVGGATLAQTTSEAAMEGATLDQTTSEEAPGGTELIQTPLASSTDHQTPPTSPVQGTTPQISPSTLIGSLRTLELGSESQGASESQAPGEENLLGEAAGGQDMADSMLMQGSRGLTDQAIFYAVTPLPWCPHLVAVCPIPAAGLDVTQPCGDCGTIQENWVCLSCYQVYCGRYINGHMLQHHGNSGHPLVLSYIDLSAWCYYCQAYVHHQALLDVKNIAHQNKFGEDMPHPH

HCT-116 = assay: Growth inhibition of human HCT-116 cells at 10 uM incubated for 24 hrs by MTT assay relative to control; type: functional; conditions: read-out: GI; summary of the method: as §1
CAKI-1 [4] = assay: Antiproliferative activity against human CAKI-1 cells assessed as cell growth inhibition incubated for 24 hrs by MTT assay; type: functional, cell-based; conditions: CAKI-1, 24 h
Histone deacetylase 2 = Histone deacetylase 2 (Homo sapiens, UniProt Q92769); assay: Inhibition of human full-length recombinant HDAC2 preincubated for 5 mins followed by HDAC substrate addition and further incubated for 45 mins by fluorescence microplate reader assay
Chain of Histone deacetylase 2 (Q92769 whole entry): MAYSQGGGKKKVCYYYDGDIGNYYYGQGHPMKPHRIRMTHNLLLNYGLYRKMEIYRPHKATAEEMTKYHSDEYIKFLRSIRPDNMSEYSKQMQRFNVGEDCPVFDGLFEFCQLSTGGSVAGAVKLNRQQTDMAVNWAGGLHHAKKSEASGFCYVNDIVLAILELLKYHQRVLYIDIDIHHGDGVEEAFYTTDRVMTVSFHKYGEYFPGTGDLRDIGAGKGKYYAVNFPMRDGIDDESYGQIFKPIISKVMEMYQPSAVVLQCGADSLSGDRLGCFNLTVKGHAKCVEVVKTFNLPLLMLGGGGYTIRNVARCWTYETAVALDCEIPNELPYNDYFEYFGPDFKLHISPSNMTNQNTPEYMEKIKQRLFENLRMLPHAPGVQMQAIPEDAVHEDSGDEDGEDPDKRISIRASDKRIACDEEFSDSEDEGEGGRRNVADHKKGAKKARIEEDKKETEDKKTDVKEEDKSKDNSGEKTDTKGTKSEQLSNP

A498 [5] = assay: Antiproliferative activity against human A498 cells assessed as cell growth inhibition incubated for 24 hrs by MTT assay; type: functional, cell-based; conditions: A498, 24 h

Chain of Histone deacetylase 3 (O15379 whole entry): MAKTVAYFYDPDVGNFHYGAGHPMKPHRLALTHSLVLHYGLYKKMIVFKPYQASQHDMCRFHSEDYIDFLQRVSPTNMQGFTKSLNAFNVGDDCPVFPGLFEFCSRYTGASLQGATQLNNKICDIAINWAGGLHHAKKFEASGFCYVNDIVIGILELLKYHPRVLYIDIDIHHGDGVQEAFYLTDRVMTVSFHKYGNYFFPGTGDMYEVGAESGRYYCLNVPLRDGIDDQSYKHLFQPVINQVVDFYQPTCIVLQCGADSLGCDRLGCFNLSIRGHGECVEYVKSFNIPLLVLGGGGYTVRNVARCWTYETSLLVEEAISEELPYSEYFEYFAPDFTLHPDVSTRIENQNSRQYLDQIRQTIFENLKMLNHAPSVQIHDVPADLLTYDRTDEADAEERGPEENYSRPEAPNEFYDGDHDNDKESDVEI

## Cn1c(SCc2ccc(C(=O)Nc3ccccc3N)cc2)nnc1-c1ccncc1
Histone deacetylase 3
  IC50: 71.1 µM
Histone deacetylase 1
  IC50: 7.64 µM
Histone deacetylase 8
  IC50: 7.85 µM
K562
  inhibition of growth at 10 µM: 54.1%
KG-1
  inhibition in vitro at 10 µM: 24.1%
A498 [1]
  inhibition of growth at 10 µM: 55.6%
HT-29
  inhibition of growth at 10 µM: 47.9%
CAKI-1 [2]
  inhibition of growth at 10 µM: 75.2%
Focal adhesion kinase 1
  IC50: 0.0531 µM
[3]
  IC50: 11 µM
HCT-116
  inhibition of growth at 10 µM: 18%
CAKI-1 [4]
  IC50: 6.97 µM
Histone deacetylase 2
  IC50: 13 µM
A498 [5]
  IC50: 9.34 µM

## Nc1ccccc1NC(=O)CCCCCSc1nnc(-c2ccncc2)n1-c1ccccc1
Histone deacetylase 3
  IC50: > 300 µM
Histone deacetylase 1
  IC50: 256 µM
Histone deacetylase 8
  IC50: > 300 µM
K562
  inhibition of growth at 10 µM: 15.1%
KG-1
  inhibition in vitro at 10 µM: 34.9%
A498 [1]
  inhibition of growth at 10 µM: 4.67%
HT-29
  inhibition of growth at 10 µM: 9.64%
CAKI-1 [2]
  inhibition of growth at 10 µM: 1.65%
Focal adhesion kinase 1
  IC50: 0.312 µM
[3]
  IC50: 159 µM
HCT-116
  inhibition of growth at 10 µM: 24.5%
CAKI-1 [4]
  IC50: 215 µM
Histone deacetylase 2
  IC50: 38.7 µM
A498 [5]
  IC50: 342 µM

## CCn1c(SCc2ccc(C(=O)NO)cc2)nnc1-c1ccncc1
Histone deacetylase 3
  IC50: 174 µM
Histone deacetylase 1
  IC50: > 300 µM
Histone deacetylase 8
  IC50: > 300 µM
K562
  inhibition of growth at 10 µM: 14.3%
KG-1
  inhibition in vitro at 10 µM: 7.12%
A498 [1]
  inhibition of growth at 10 µM: 1.67%
HT-29
  inhibition of growth at 10 µM: 8.34%
CAKI-1 [2]
  inhibition of growth at 10 µM: 9.34%
Focal adhesion kinase 1
  IC50: 0.254 µM
[3]
  IC50: > 300 µM
HCT-116
  inhibition of growth at 10 µM: 1.03%
CAKI-1 [4]
  IC50: 322 µM
Histone deacetylase 2
  IC50: 30.4 µM
A498 [5]
  IC50: 203 µM

## CCn1c(SCCCCCC(=O)Nc2ccccc2N)nnc1-c1ccncc1
Histone deacetylase 3
  IC50: > 300 µM
Histone deacetylase 1
  IC50: > 300 µM
Histone deacetylase 8
  IC50: 198 µM
K562
  inhibition of growth at 10 µM: 10.4%
KG-1
  inhibition in vitro at 10 µM: 3.64%
A498 [1]
  inhibition of growth at 10 µM: 22.3%
HT-29
  inhibition of growth at 10 µM: 18.6%
CAKI-1 [2]
  inhibition of growth at 10 µM: 8.91%
Focal adhesion kinase 1
  IC50: 0.141 µM
[3]
  IC50: > 300 µM
HCT-116
  inhibition of growth at 10 µM: 6.35%
CAKI-1 [4]
  IC50: 98.3 µM
Histone deacetylase 2
  IC50: 27.1 µM
A498 [5]
  IC50: 77.6 µM

## C=CCn1c(SCCCCCC(=O)O)nnc1-c1ccncc1
Histone deacetylase 3
  IC50: 246 µM
Histone deacetylase 1
  IC50: 98.2 µM
Histone deacetylase 8
  IC50: > 300 µM
K562
  inhibition of growth at 10 µM: 2.95%
KG-1
  inhibition in vitro at 10 µM: 15.4%
A498 [1]
  inhibition of growth at 10 µM: 11.4%
HT-29
  inhibition of growth at 10 µM: 21.2%
CAKI-1 [2]
  inhibition of growth at 10 µM: 3.25%
Focal adhesion kinase 1
  IC50: 0.124 µM
[3]
  IC50: > 300 µM
HCT-116
  inhibition of growth at 10 µM: 16.2%
CAKI-1 [4]
  IC50: 164 µM
Histone deacetylase 2
  IC50: 10.1 µM
A498 [5]
  IC50: 85.3 µM

## O=C(O)CCCCCSc1nnc(-c2ccncc2)n1-c1ccccc1
Histone deacetylase 3
  IC50: 21.1 µM
Histone deacetylase 1
  IC50: 8.95 µM
Histone deacetylase 8
  IC50: 11.1 µM
K562
  inhibition of growth at 10 µM: 72.7%
KG-1
  inhibition in vitro at 10 µM: 67.2%
A498 [1]
  inhibition of growth at 10 µM: 89.3%
HT-29
  inhibition of growth at 10 µM: 80.5%
CAKI-1 [2]
  inhibition of growth at 10 µM: 94.8%
Focal adhesion kinase 1
  IC50: 0.0361 µM
[3]
  IC50: 10.9 µM
HCT-116
  inhibition of growth at 10 µM: 78.5%
CAKI-1 [4]
  IC50: 1.89 µM
Histone deacetylase 2
  IC50: 0.64 µM
A498 [5]
  IC50: 2.35 µM

## Nc1ccccc1NC(=O)c1ccc(CSc2nnc(-c3ccncc3)n2-c2ccccc2)cc1
Histone deacetylase 3
  IC50: 113 µM
Histone deacetylase 1
  IC50: 22.1 µM
Histone deacetylase 8
  IC50: 5.32 µM
K562
  inhibition of growth at 10 µM: 19.6%
KG-1
  inhibition in vitro at 10 µM: 47.3%
A498 [1]
  inhibition of growth at 10 µM: 72.5%
HT-29
  inhibition of growth at 10 µM: 37.9%
CAKI-1 [2]
  inhibition of growth at 10 µM: 66.9%
Focal adhesion kinase 1
  IC50: 0.0961 µM
[3]
  IC50: 9.63 µM
HCT-116
  inhibition of growth at 10 µM: 45.4%
CAKI-1 [4]
  IC50: 8.35 µM
Histone deacetylase 2
  IC50: 8.39 µM
A498 [5]
  IC50: 6.19 µM

## CCn1c(SCc2ccc(C(=O)Nc3ccccc3N)cc2)nnc1-c1ccncc1
Histone deacetylase 3
  IC50: > 300 µM
Histone deacetylase 1
  IC50: > 300 µM
Histone deacetylase 8
  IC50: > 300 µM
K562
  inhibition of growth at 10 µM: 8.67%
KG-1
  inhibition in vitro at 10 µM: 5.91%
A498 [1]
  inhibition of growth at 10 µM: 1.18%
HT-29
  inhibition of growth at 10 µM: 1.22%
CAKI-1 [2]
  inhibition of growth at 10 µM: 12.1%
Focal adhesion kinase 1
  IC50: 0.112 µM
[3]
  IC50: > 300 µM
HCT-116
  inhibition of growth at 10 µM: 1.85%
CAKI-1 [4]
  IC50: 80.7 µM
Histone deacetylase 2
  IC50: 40.1 µM
A498 [5]
  IC50: 124 µM

## CCn1c(SCCCCCC(=O)NO)nnc1-c1ccncc1
Histone deacetylase 3
  IC50: > 300 µM
Histone deacetylase 1
  IC50: 76.3 µM
Histone deacetylase 8
  IC50: > 300 µM
K562
  inhibition of growth at 10 µM: 4.09%
KG-1
  inhibition in vitro at 10 µM: 17.3%
A498 [1]
  inhibition of growth at 10 µM: 5.26%
HT-29
  inhibition of growth at 10 µM: 9.15%
CAKI-1 [2]
  inhibition of growth at 10 µM: 2.06%
Focal adhesion kinase 1
  IC50: 0.124 µM
[3]
  IC50: 270 µM
HCT-116
  inhibition of growth at 10 µM: 21.4%
CAKI-1 [4]
  IC50: 112 µM
Histone deacetylase 2
  IC50: 28.9 µM
A498 [5]
  IC50: 149 µM
